Experimental data from ChEMBL document CHEMBL4732034, “Amino alcohol acrylonitriles as broad spectrum and tumour selective cytotoxic agents” (RSC Med Chem, 2021).

How the values were obtained:
MCF7 = assay: Cytotoxicity against human MCF-7 cells assessed as growth inhibition measured after 72 hrs by SRB assay; assay type: functional
In short: (§1)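 Cancer lines were kept in DMEM with 10% FBS and glutamine at 37 °C, 5% CO2, and seeded at 2500–4000 cells per well in duplicate. Compound (from 40 mM DMSO stocks) was added 24 h after plating and left for 72 h. Cells were TCA-fixed, stained with SRB and read at 540 nm. GI50 came from an eight-point dose-response, using the change from day-0 optical density, with three to four independent replicates.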

BE(2)-C = assay: Cytotoxicity against human BE2C cells assessed as growth inhibition measured after 72 hrs by SRB assay; assay type: functional; in short: as §1
MIA PaCa-2 = assay: Cytotoxicity against human MIA cells assessed as growth inhibition measured after 72 hrs by SRB assay; assay type: functional; in short: as §1
DU-145 = assay: Cytotoxicity against human DU-145 cells assessed as growth inhibition measured after 72 hrs by SRB assay; assay type: functional; in short: as §1
[1] = Cytotoxicity against human SJG2 cells assessed as growth inhibition measured after 72 hrs by SRB assay; assay type: functional; conditions: SJ-G2; in short: as §1
A-431 = assay: Cytotoxicity against human A431 cells assessed as growth inhibition measured after 72 hrs by SRB assay; assay type: functional; in short: as §1
HT-29 = assay: Cytotoxicity against human HT29 cells assessed as growth inhibition measured after 72 hrs by SRB assay; assay type: functional; in short: as §1
A2780 = assay: Cytotoxicity against human A2780 cells assessed as growth inhibition measured after 72 hrs by SRB assay; assay type: functional; in short: as §1
[2] = Cytotoxicity against human MCF10A cells assessed as growth inhibition measured after 72 hrs by SRB assay; assay type: cell-based, MCF-10A
NCI-H460 = assay: Cytotoxicity against human H460 cells assessed as growth inhibition measured after 72 hrs by SRB assay; assay type: functional; in short: as §1
U-87 MG = assay: Cytotoxicity against human U87 cells assessed as growth inhibition measured after 72 hrs by SRB assay; assay type: functional, U-87MG ATCC; in short: as §1
[3] = Selectivity index, ratio of GI50 for human MCF10A cells to GI50 for human HT-29 cells by SRB assay; assay type: toxicity; conditions: MCF10A cells versus HT-29 cells, read-out: RatioGI50
In short: (§2)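 Fold selectivity is the MCF10A GI50 divided by the cancer-line GI50. Each GI50 is from the 72 h SRB assay: eight-point dose-response, day-0 optical density baseline, three to four separate replicates.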

[4] = Selectivity index, ratio of GI50 for human MCF10A cells to GI50 for human MCF-7 cells by SRB assay; assay type: toxicity; conditions: MCF10A cells versus MCF-7 cells, read-out: RatioGI50; in short: as §2

SMILES | GI50 (MCF7) [µM] | GI50 (BE(2)-C) [µM] | GI50 (MIA PaCa-2) [µM] | GI50 (DU-145) [µM] | GI50 [1] [µM] | GI50 (A-431) [µM] | GI50 (HT-29) [µM] | GI50 (A2780) [µM] | GI50 at 72 h [2] [µM] | GI50 (NCI-H460) [µM] | GI50 (U-87 MG) [µM] | selectivity ratio [3] | selectivity ratio [4]
CN1CCN(CC(O)COc2ccc(/C=C(\C#N)c3ccc(Cl)c(Cl)c3)cc2)CC1 (racemic) | 2.3 | 2.4 | 2.6 | 2.4 | 2.2 | 1.8 | 1.2 | 2.5 | 2.4 | 2.6 | 2.7 | – | –
N#C/C(=C\c1ccc(OCC(O)CN2CCN(c3ccc([N+](=O)[O-])cc3)CC2)cc1)c1ccc(Cl)c(Cl)c1 (racemic) | > 50 | > 50 | > 50 | > 50 | > 50 | > 50 | > 50 | > 50 | > 50 | > 50 | > 50 | – | –
N#C/C(=C\c1ccc(OCC(O)CN2CCOCC2)cc1)c1ccc(Cl)c(Cl)c1 (racemic) | 5.3 | 3 | 13 | 13 | 9.3 | 3 | 3.1 | 8.9 | 5.6 | 8.7 | 17 | – | –
Cc1ccc(N2CCN(CC(O)COc3ccc(/C=C(\C#N)c4ccc(Cl)c(Cl)c4)cc3)CC2)cc1 (racemic) | 2.3 | 2.7 | 3 | 2.7 | 2.9 | 3.1 | 2.6 | 3 | 3.5 | 2.5 | 6 | – | –
CC1CCCCN1CC(O)COc1ccc(/C=C(\C#N)c2ccc(Cl)c(Cl)c2)cc1 (racemic) | 2.1 | 2.4 | 2.7 | 3 | 2.8 | 1.6 | 0.36 | 2.7 | 2.5 | 2.7 | 2.9 | 6.9 | –
N#C/C(=C\c1ccc(OCC(O)CNC2CCCCC2)cc1)c1ccc(Cl)c(Cl)c1 (racemic) | 2.7 | 2.8 | 2.7 | 2.4 | 2.7 | 2.2 | 2 | 2.9 | 2.8 | 2.2 | 2.8 | – | –
N#C/C(=C\c1ccc(OCC(O)CNc2ccc(Cl)cc2)cc1)c1ccc(Cl)c(Cl)c1 (racemic) | 11 | 14 | 14 | 15 | 15 | 15 | 7 | 10 | 17 | 11 | 16 | – | –
COc1ccc(NCC(O)COc2ccc(/C=C(\C#N)c3ccc(Cl)c(Cl)c3)cc2)cc1 (racemic) | 5.2 | 41 | 27 | 28 | 32 | 62 | 3.7 | 17 | 19 | 16 | 29 | 5.1 | 3.6
N#C/C(=C\c1ccc(OCC(O)CNc2ccc(Br)cc2)cc1)c1ccc(Cl)c(Cl)c1 (racemic) | 5.3 | 11 | 11 | 13 | 11 | 11 | 6 | 10 | 13 | 6.8 | 16 | – | –
N#C/C(=C\c1ccc(OCC(O)CNC23CC4CC(CC(C4)C2)C3)cc1)c1ccc(Cl)c(Cl)c1 (racemic) | 2 | 2.2 | 1.9 | 2.5 | 2 | 2.1 | 0.89 | 1.7 | 2.5 | 1.8 | 2.5 | – | –
N#C/C(=C\c1ccc(OCC(O)CN2CCCCCC2)cc1)c1ccc(Cl)c(Cl)c1 (racemic) | 2.8 | 2.6 | 5.5 | 4.6 | 5.3 | 2.9 | 1.7 | 3 | 3.1 | 3.5 | 3.8 | – | –
CN(C)CC(O)COc1ccc(/C=C(\C#N)c2ccc(Cl)c(Cl)c2)cc1 (racemic) | 1.9 | 2.5 | 2.3 | 2.7 | 2.7 | 1.6 | 0.75 | 2.5 | 2.8 | 2.8 | 3.2 | 3.7 | –
N#C/C(=C\c1ccc(OCC(O)CN2CCCCC2)cc1)c1ccc(Cl)c(Cl)c1 (racemic) | 2.5 | 2.5 | 2.6 | 2.9 | 2.5 | 2.1 | 0.66 | 2.7 | 2.5 | 3 | 3 | 3.8 | –
N#C/C(=C\c1ccc(OCC(O)CN2CCN(c3ccccc3)CC2)cc1)c1ccc(Cl)c(Cl)c1 (racemic) | 4.1 | 16 | 5.7 | 3.5 | 9 | 6.3 | 3.3 | 6.3 | 4.8 | 4 | 5.4 | – | –
CC1CCCN(CC(O)COc2ccc(/C=C(\C#N)c3ccc(Cl)c(Cl)c3)cc2)C1 (racemic) | 2.3 | 2.6 | 3.3 | 4 | 2.8 | 2.5 | 2.4 | 2.8 | 2.5 | 2.9 | 2.8 | – | –
N#C/C(=C\c1ccc(OCC(O)CN2CCN(c3ccc(C(F)(F)F)cc3)CC2)cc1)c1ccc(Cl)c(Cl)c1 (racemic) | > 50 | > 50 | > 50 | > 50 | > 50 | > 50 | – | > 50 | > 50 | > 50 | > 50 | – | –
N#C/C(=C\c1ccc(OCC(O)CN2CCN(c3ccc(Cl)cc3)CC2)cc1)c1ccc(Cl)c(Cl)c1 (racemic) | 15 | > 50 | 17 | 32 | 24 | 27 | 9 | 15 | 18 | 28 | > 50 | – | –
N#C/C(=C\c1ccc(OCC(O)CN2CCCC2)cc1)c1ccc(Cl)c(Cl)c1 (racemic) | 2.8 | 2.8 | 5.6 | 4.2 | 3.7 | 2.6 | 1.5 | 2.7 | 2.9 | 3 | 5.6 | – | –
N#C/C(=C\c1ccc(OCC(O)CN2CCC(c3ccccc3)CC2)cc1)c1ccc(Cl)c(Cl)c1 (racemic) | 2.5 | 2.6 | 2.4 | 2.7 | 2.5 | 2.6 | 1.9 | 2.7 | 2.5 | 2.7 | 2.9 | – | –
CC(=O)c1ccc(N2CCN(CC(O)COc3ccc(/C=C(\C#N)c4ccc(Cl)c(Cl)c4)cc3)CC2)cc1 (racemic) | 11 | > 50 | > 50 | 12 | > 50 | 30 | 7.7 | 40 | 7.5 | > 50 | > 50 | – | –
Cc1ccc(CN2CCN(CC(O)COc3ccc(/C=C(\C#N)c4ccc(Cl)c(Cl)c4)cc3)CC2)cc1 (racemic) | 1.7 | 2 | 2.6 | 4.5 | 2.4 | 2.4 | 1.4 | 1.5 | 2.4 | 2.7 | 3.6 | – | –
N#C/C(=C\c1ccc(OCC(O)CNC2C3CC4CC(C3)CC2C4)cc1)c1ccc(Cl)c(Cl)c1 (racemic) | 2.1 | 2.6 | 2.4 | 2.6 | 2.6 | 2.8 | 1.4 | 2.5 | 2.7 | 2.7 | 2.7 | – | –
CC1CCN(CC(O)COc2ccc(/C=C(\C#N)c3ccc(Cl)c(Cl)c3)cc2)CC1 (racemic) | 2.3 | 2.6 | 3.4 | 4.6 | 3 | 2.6 | 1.7 | 2.7 | 2.7 | 2.9 | 2.9 | – | –
